Assay results of several laboratories.
Protocols differ between the studies behind these lines.
Target: Mitogen-activated protein kinase kinase kinase 5 (MAP3K5, Homo sapiens, UniProt Q99683)
Residues used in one study (Q99683 1-1374): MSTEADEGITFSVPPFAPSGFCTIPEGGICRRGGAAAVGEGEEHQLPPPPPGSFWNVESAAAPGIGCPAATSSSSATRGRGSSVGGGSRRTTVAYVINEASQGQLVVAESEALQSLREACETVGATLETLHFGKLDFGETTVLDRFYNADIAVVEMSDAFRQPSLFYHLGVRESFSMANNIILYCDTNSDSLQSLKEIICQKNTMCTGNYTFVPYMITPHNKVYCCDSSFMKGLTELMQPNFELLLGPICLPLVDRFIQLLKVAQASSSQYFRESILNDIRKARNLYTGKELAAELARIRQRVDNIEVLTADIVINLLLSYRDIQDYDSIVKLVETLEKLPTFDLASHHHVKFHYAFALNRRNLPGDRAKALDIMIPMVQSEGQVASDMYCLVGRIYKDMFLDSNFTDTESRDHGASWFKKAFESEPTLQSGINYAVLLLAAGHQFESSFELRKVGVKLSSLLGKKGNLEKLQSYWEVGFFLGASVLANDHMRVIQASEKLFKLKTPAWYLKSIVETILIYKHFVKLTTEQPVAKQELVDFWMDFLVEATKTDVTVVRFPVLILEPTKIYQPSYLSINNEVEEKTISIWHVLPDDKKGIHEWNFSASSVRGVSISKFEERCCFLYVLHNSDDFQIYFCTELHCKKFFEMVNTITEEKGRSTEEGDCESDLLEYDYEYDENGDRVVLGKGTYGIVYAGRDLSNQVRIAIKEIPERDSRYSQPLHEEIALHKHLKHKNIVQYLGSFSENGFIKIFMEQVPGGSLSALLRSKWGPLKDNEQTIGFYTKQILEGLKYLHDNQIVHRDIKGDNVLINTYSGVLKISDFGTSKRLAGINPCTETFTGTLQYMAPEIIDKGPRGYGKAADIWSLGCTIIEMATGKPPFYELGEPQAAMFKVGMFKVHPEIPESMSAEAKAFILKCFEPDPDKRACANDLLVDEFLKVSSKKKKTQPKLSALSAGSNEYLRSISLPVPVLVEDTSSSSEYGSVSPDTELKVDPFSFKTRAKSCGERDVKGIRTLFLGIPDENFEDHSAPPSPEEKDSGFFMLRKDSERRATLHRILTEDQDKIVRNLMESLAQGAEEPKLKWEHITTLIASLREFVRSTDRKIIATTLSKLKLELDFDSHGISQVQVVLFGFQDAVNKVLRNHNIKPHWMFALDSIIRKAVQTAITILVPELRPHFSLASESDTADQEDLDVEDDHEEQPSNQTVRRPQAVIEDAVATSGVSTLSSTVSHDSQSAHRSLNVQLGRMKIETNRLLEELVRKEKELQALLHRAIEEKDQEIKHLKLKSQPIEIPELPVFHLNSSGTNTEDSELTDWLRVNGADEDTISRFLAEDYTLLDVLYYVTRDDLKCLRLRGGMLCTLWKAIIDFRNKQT

Structure (SMILES) | read-out | mode | method | concentration | quantity | result
COc1ncccc1-c1cnn2ccc(N3CCN(C(=O)OC(C)C)CC3)nc12 | binding |  | competition with immobilised ligand | 1 µM | remaining binding | 73%
Cc1nn(C)cc1-c1nc2c(N3CCN(Cc4ccc(Cl)cc4)CC3)c(Cl)cnc2[nH]1 | binding |  | competition with immobilised ligand | 1 µM | remaining binding | 100%
COc1cc(Nc2ncc(F)c(Nc3ccc4c(n3)NC(=O)C(C)(C)O4)n2)cc(OC)c1OC | binding |  | competition with immobilised ligand | 10 µM | inhibition | 0%
Cn1cc(-c2cccc(N3CCc4c(sc5c4CC(C)(C)C5)C3=O)c2CO)cc(Nc2ccncn2)c1=O | enzyme activity | inhibitor |  | 1 µM | inhibition | 14%
Nc1ncc(-c2nc(N3CCOCC3)nc(N3CCOCC3)n2)c(C(F)F)n1 | binding |  | competition with immobilised ligand | 10 µM | remaining binding | 92%
Cn1cc(-c2cc(F)cc(N3CCn4c(cc5c4CCCC5)C3=O)c2CO)cc(Nc2ccc(N3CCN(C4COC4)CC3)cn2)c1=O | enzyme activity | inhibitor |  | 0.1 µM | inhibition | 2%
Cn1cncc1[C@@](O)(COc1ccc(C#N)cc1-c1ccc(OC(F)(F)F)cc1)c1ccc(C#N)cc1 | cell-free assay |  | competition with immobilised ligand | 1 µM | remaining binding | 91%
O=c1[nH]c2ccccc2n1C1CCN(Cc2ccc(-c3[nH]c4cc5ncnc5cc4nc3-c3ccccc3)cc2)CC1 | cell-free assay |  |  | 0.5 µM | remaining signal | 93.8%
N#CC1(c2ccccn2)CCN(Cc2cc(C(=O)O)c(=O)n3ccccc23)CC1 | cell-free assay |  | competition with immobilised ligand | 1 µM | remaining binding | 75%
CC(C)(C)c1cc(C=C(C#N)C#N)cc(Br)c1O | enzyme activity | inhibitor |  | 0.5 µM | remaining activity | 100%
